Screens from PubChem BioAssay.
NPY-Y2 antag: blocks the human neuropeptide Y Y2 receptor; 140,000 compounds, 0.99% hits; P49146; inhibition, % at 2.7 µM; NPY-Y2 expressing cells, antagonist mode;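 further: 0% = vehicle with agonist challenge and 100% = reference antagonist with challenge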
NPY-Y1 antag: NPY-Y1 (human) receptor antagonism; P25929; HEK293-CNG Y1 cells, membrane potential fluorescence; NPY at EC95, then isoproterenol; inhibition, % at 3.6 µM; 200,000 compounds, 1% hits;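 active means inhibition above the campaign mean inhibition of all tested compounds plus 3 SD, cut at about 20% in these data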;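 further: 0% = DMSO wells given NPY plus isoproterenol and 100% = isoproterenol alone without NPY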
Target sequence (P25929 whole entry, looked up): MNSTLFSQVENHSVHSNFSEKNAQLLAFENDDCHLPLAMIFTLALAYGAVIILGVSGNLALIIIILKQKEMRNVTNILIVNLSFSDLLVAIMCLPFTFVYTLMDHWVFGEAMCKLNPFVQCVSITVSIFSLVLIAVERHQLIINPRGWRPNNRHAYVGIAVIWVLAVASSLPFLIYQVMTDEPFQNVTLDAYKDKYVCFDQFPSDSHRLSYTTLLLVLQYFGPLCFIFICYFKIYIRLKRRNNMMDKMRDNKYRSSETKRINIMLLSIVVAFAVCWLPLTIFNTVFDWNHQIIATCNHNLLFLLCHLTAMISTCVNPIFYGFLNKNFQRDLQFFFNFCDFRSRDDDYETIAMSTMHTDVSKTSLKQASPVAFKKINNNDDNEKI
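Assay system: HEK293 Y1/CNG channel cell line; Doses: single compound dose of 3.6 µM, 0.4% DMSO; Timing: dye 3 h, compound 60 min room temperature, stimulation 45 min; Technique: Membrane-potential fluorescent dye readout; Measure: % inhibition of NPY effect.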
NPY-Y1 PAM-ag: potentiators or agonists of human neuropeptide Y receptor Y1; P25929; NPY-Y1 expressing cells, potentiator/agonist activation; activation, % at 3.6 µM; 220,000 compounds, 0.37% hits; AID 1304; in the data active means activation above about 33%, passing the limit was not always enough;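 further: cells stimulated with NPY at EC10 then isoproterenol at EC100; 0% = low agonist plus stimulus and 100% = saturating agonist plus stimulus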
NPY2 pot ag: potentiators or agonists of human neuropeptide Y receptor Y2; cells expressing NPY-Y2, potentiator/agonist read-out; activation, % at 3.6 µM; 220,000 compounds, 0.45% hits; in the data active means activation above about 27%;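 further: cells stimulated with NPY near EC25 plus isoproterenol at EC100; 0% = vehicle plus submaximal agonist and 100% = vehicle plus saturating agonist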
NPY1 antag conf: human NPY-Y1 antagonism, confirmation; shares compounds with NPY-Y1 antag; HEK293-CNG NPY-Y1, membrane potential fluorescence, cAMP; NPY challenge against isoproterenol-raised cAMP; inhibition, % at 3.6 µM; 1,200 compounds, 21% hits; AID 1254; in the data active means inhibition above about 20%;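 further: 0% = vehicle with agonist plus stimulus and 100% = stimulus alone without agonist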
NPY2 antag ctr: human NPY-Y2 antagonism in NPY-Y1 counter-screen; shares compounds with NPY-Y1 antag; HEK293 NPY-Y2 CNG membrane potential fluorescence; cells given NPY, then isoproterenol; inhibition, % at 3.6 µM; 1,200 compounds, 28% hits;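 further: 0% = DMSO with agonist challenge and 100% = reference antagonist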
Numbers without * were called inactive; · = not tested or not shown. Only some compounds are listed: those with a hit (about 1.8% of all), similar ones and a draw of the others. Unless noted, no stated cut-off is given here; in the data, active means inhibition above about 17%; inactive means the rest.

SMILES	NPY-Y2 antag	NPY-Y1 antag	NPY-Y1 PAM-ag	NPY2 pot ag	NPY1 antag conf	NPY2 antag ctr
CN(C)c1cccc(C(=O)OCC(=O)Nc2ccccc2-c2ccccc2)c1	4	2	-15	3	·	·
CCN(c1ccccc1)S(=O)(=O)c1ccc(Cl)c(NC(=O)CSc2nnc(C)s2)c1	·	0	8	-9	·	·
Cc1cccnc1NC1CCCCC1	·	-1	3	3	·	·
CC1CCN(CCOCCOc2ccc(Br)cc2Cl)CC1	7	3	-11	6	·	·
C=CCOc1ccccc1CN1CCC(CO)(CCOc2ccccc2)CC1	·	27*	-34	-41	10	17
CC1=C(C(=O)OCCc2ccccc2)C(c2ccsc2)NC(=O)N1C (configuration not stated)	10	-1	-9	16	·	·
CN(C)CCCN(C(=O)/C=C/c1cccs1)c1nc2ccc(F)cc2s1	·	9	-9	10	·	·
Cc1cccc(OCCNc2cc(N3CCN(CCO)CC3)ccc2[N+](=O)[O-])c1	1	3	16	-7	·	·
COc1ccc(OC)c(/C=c2\sc3nc(-c4cccs4)nn3c2=O)c1	5	20*	-32	-9	3	2
Cc1ccc(/C=N/NC(=O)c2ccccc2OCc2ccc(F)cc2)o1	15	22*	-107	-75	15	15
O=C(NCCN1C(=O)S/C(=C\c2ccccc2F)C1=O)C1CCN(S(=O)(=O)c2cccs2)CC1	15	20*	3	-4	9	10
O=C(NNC(=S)Nc1ccc(Cl)cc1Cl)C1CC1	0	3	38	12	·	·
Cc1cc(C)n(C(=O)C2CCCN2S(=O)(=O)c2ccc(Cl)cc2)n1 (configuration not stated)	-1	25*	13	-11	-1	1
Cc1ccc(S(=O)(=O)NN2C(=O)c3ccccc3NC2c2ccccn2)cc1 (configuration not stated)	·	0	6	-6	·	·
O=C(N/N=C/c1ccc[nH]1)c1ccc2c(c1)OCO2	·	-3	-18	-8	·	·
CCn1c(Sc2nc(C)nc3scc(-c4cccs4)c23)n[nH]c1=O	2	21*	-3	-2	7	37*
O=C1CC(c2ccccc2Cl)=NN(c2ncnc3ccccc23)C1=O	·	1	-16	-10	·	·
Cc1c(C(=O)O)c(C(=O)O)c2n1CCS2	·	·	-16	0	·	·
Cc1ccc(NC(=O)C(=O)NCCN2CCN(S(=O)(=O)c3ccccc3)CC2)cc1C	·	-1	1	-11	·	·
COc1ccc(/C=N/NC(=O)c2nc(-c3ccccc3)cc(-c3ccccc3)n2)cc1O	11	9	-19	-29	·	·
Cc1cc(Cl)c(S(=O)(=O)N/N=C/c2ccc3c(c2)OCO3)c(Cl)c1	7	20*	-22	-5	9	14
CC(C)C(NS(=O)(=O)c1ccc2c(c1)oc(=O)n2C)C(=O)N1CCN(Cc2ccccc2)CC1 (configuration not stated)	1	7	-2	1	·	·
O=C(Cn1nc(-c2ccccc2)ccc1=O)Nc1ccc(-n2cnnn2)cc1	·	·	22	19	·	·
Cc1ccc(Cn2nc(-c3ccccc3)nc2-c2ccccc2)cc1	14	25*	-13	-30	13	11
c1ccc2c(Nc3ccc4c(c3)OCCO4)c3c(nc2c1)CCCC3	·	13	-19	-8	·	·
SMILES	NPY-Y2 antag	NPY-Y1 antag	NPY-Y1 PAM-ag	NPY2 pot ag	NPY1 antag conf	NPY2 antag ctr
CC(O)CNCc1ccc(Cl)cc1Cl (configuration not stated)	·	1	-4	-22	·	·
CC(=O)N(Cc1ccc(Br)cc1)c1cccc(C)c1C	·	33*	-11	2	1	5
CCOCCCNC(=O)C(NC(=O)c1cnccn1)c1ccc(C)cc1 (configuration not stated)	1	-2	7	-3	·	·
Cc1ccccc1NC1=C(Cl)C(=O)N(C2CCCCC2)C1=O	3	22*	-14	7	7	1
CCN(CC)CCN(C)c1ccc(N2C(=O)C3CC=CCC3C2=O)cc1[N+](=O)[O-] (configuration not stated)	·	-3	7	8	·	·
CN(C)c1cccc(C(=O)OCC(=O)Nc2nccs2)c1	-1	-2	-5	-4	·	·
CC1=C(C(=O)OC(C)C)C(c2ccccc2)NC(=S)N1C (configuration not stated)	3	4	20	12	·	·
Cc1ccc(C(=O)c2cc([N+](=O)[O-])ccc2N2CCOCC2)c(C)c1	3	34*	-4	-8	6	22*
COc1ccc(NC(=O)CCSc2ccc(C)cc2)cc1S(=O)(=O)Nc1ccccc1Cl	1	25*	4	-23	-2	0
CCCn1nc2cc(C(=O)NCCc3cccs3)ccc2c1OCC	1	4	5	-1	·	·
O=C1C(=O)c2ccc(-c3ccccc3)cc2-c2ccccc21	-1	-1	-1	3	·	·
CSc1ccc(C2c3[nH]c4ccccc4c3CCN2C(=O)c2cc(C)n(C)n2)cc1 (configuration not stated)	·	27*	-13	-26	15	41*
C=C(C)C(=O)OC1(C(F)(F)F)Oc2cc(C)ccc2NC1=O (configuration not stated)	3	-3	5	4	·	·
CC1CC(C)C[N+](=C2C=C(N3CCCC3)CC(C)(C)C2)C1 (configuration not stated)	·	42*	-10	15	31*	13
CCOC(=O)C[N+](C)(C)CCOC1CC2CCC1(C)C2(C)C (configuration not stated)	·	24*	-28	-7	10	6
N#Cc1nc(-c2ccccc2F)oc1NCc1cccc2c1OCO2	14	28*	-40	-53	6	7
CC1(C)C2CCC1(C)C(OCC[N+](C)(C)CC(=O)OC1CCCCC1)C2 (configuration not stated)	2	24*	-47	2	10	14
O=C(NC(=S)Nc1ccc(Oc2ccccc2)cc1)c1ccc(Cl)cc1	4	20*	-34	-6	9	10
COc1cc(/C=C2\SC(=Nc3ccc(O)cc3)NC2=O)cc(OC)c1O	·	8	9	-2	·	·
Cc1ccn2c(NC(C)(C)C)c(-c3cccs3)nc2c1	·	9	-2	-16	·	·
Cc1ccccc1NC(=O)C1CCCN(S(=O)(=O)c2cccc3cccnc23)C1 (configuration not stated)	0	96*	8	-9	2	3
CCSc1nnc(NC(=O)NC(C)(C(F)(F)F)C(F)(F)F)s1	1	-2	1	11	·	·
